In brackets after ≈: the same amount, converted by molar mass.
What was measured:
Bacillus = assay: Antibacterial activity against Bacillus proteus after overnight incubation by disc diffusion method; type: functional
Method in brief: (§1)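 Agar disc diffusion on beef extract–peptone medium (1% peptone, 0.3% beef extract, 0.5% NaCl, […]), compounds dissolved in sterile water; streptomycin sulfate positive control; plates incubated overnight at 37 °C, then MIC recorded (mg/L).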

Candida albicans [1] = assay: Antifungal activity against Candida albicans ATCC 76615 after 48 hrs by disc diffusion method; type: functional; details: ATCC 76615, 48 h
Method in brief: (§2)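 Disc diffusion on modified Sabouraud-chloramphenicol agar (1% peptone, 2% glucose, […]), compounds as sterile-water stocks; fluconazole and polyoxin B positive controls; MIC (mg/L) recorded after 48 h at 37 °C.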

Pseudomonas aeruginosa = assay: Antibacterial activity against Pseudomonas aeruginosa CR56 after overnight incubation by disc diffusion method; type: functional; method in brief: as §1
Bacillus spizizenii = assay: Antibacterial activity against Bacillus subtilis ATCC 6633 after overnight incubation by disc diffusion method; type: functional; method in brief: as §1
Cryptococcus neoformans = assay: Antifungal activity against Cryptococcus neoformans after 48 hrs by disc diffusion method; type: functional; method in brief: as §2
Staphylococcus aureus [2] = assay: Antibacterial activity against methicillin-resistant Staphylococcus aureus N315 after overnight incubation by disc diffusion method; type: functional
Method in brief: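 Disc diffusion on beef extract-peptone agar (1% peptone, 0.3% beef extract, 0.5% NaCl, […]); compounds dissolved in sterile water; streptomycin sulfate positive control; plates incubated overnight at 37 °C, then MIC (mg/L) recorded.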

[3] = Inhibition of Saccharomyces cerevisiae CGMCC 2.145 chitin synthase assessed as UDP-GlcNAc conversion to chitin after 45 mins by ELISA
Method in brief: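 Enzyme prepared from S. cerevisiae cells sonicated at 4 °C in 50 mM Tris–HCl pH 7.0 with protease inhibitors and PMSF; 55,000 g membrane pellet used. Wells hold UDP-GlcNAc plus 320 mM GlcNAc, compound in Tris buffer (final DMSO below 3%), 45 min at 37 °C. Chitin detected with HRP–wheat germ agglutinin, TMB read at 450 nm against a chitin standard curve; IC50 derived.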

Aspergillus flavus [4] = assay: Antifungal activity against Aspergillus flavus after 48 hrs by disc diffusion method; type: functional; method in brief: as §2
Escherichia coli = assay: Antibacterial activity against Escherichia coli JM 109 after overnight incubation by disc diffusion method; type: functional; method in brief: as §1
Staphylococcus aureus [5] = assay: Antibacterial activity against Staphylococcus aureus ATCC 25923 after overnight incubation by disc diffusion method; type: functional; method in brief: as §1
Candida albicans [6] = assay: Ratio of fluconazole MIC to compound MIC for Candida albicans ATCC 76615; type: functional
Aspergillus flavus [7] = assay: Ratio of fluconazole MIC to compound MIC for Aspergillus flavus; type: functional
Candida albicans [8] = assay: Ratio of polyoxin B MIC to compound MIC for Candida albicans ATCC 76615; type: functional
Aspergillus flavus [9] = assay: Ratio of polyoxin B MIC to compound MIC for Aspergillus flavus; type: functional

| SMILES | MIC (Bacillus) | MIC (Candida albicans [1]) | MIC (Pseudomonas aeruginosa) | MIC (Bacillus spizizenii) | MIC (Cryptococcus neoformans) | MIC (Staphylococcus aureus [2]) | IC50 [3] | MIC (Aspergillus flavus [4]) | MIC (Escherichia coli) | MIC (Staphylococcus aureus [5]) | Ratio (Candida albicans [6]) | Ratio (Aspergillus flavus [7]) | Ratio (Candida albicans [8]) | Ratio (Aspergillus flavus [9]) |
| --- | --- | --- | --- | --- | --- | --- | --- | --- | --- | --- | --- | --- | --- | --- |
| CCCN(CCC)C(=O)CN(C)CC(O)Cn1c(=O)c2ccccc2n(C)c1=O.Cl (configuration not stated) | ≥ 512 µg/mL | > 512 µg/mL | ≥ 512 µg/mL | ≥ 512 µg/mL | 16 µg/mL | ≥ 512 µg/mL | 390 µM | 32 µg/mL | ≥ 512 µg/mL | ≥ 512 µg/mL | – | – | – | – |
| COc1ccc(NC(=O)CN(C)CC(O)Cn2c(=O)c3ccccc3n(C)c2=O)cc1.Cl (configuration not stated) | ≥ 512 µg/mL | 16 µg/mL | ≥ 512 µg/mL | ≥ 512 µg/mL | 128 µg/mL | ≥ 512 µg/mL | 180 µM | 16 µg/mL | ≥ 512 µg/mL | ≥ 512 µg/mL | – | – | – | – |
| CN(CC(=O)NCc1ccccc1)CC(O)Cn1c(=O)c2ccccc2n(C)c1=O.Cl (configuration not stated) | ≥ 512 µg/mL | 32 µg/mL | ≥ 512 µg/mL | ≥ 512 µg/mL | 64 µg/mL | ≥ 512 µg/mL | 130 µM | 32 µg/mL | ≥ 512 µg/mL | ≥ 512 µg/mL | – | – | – | – |
| Cc1ccc(NC(=O)CN(C)CC(O)Cn2c(=O)c3ccccc3n(C)c2=O)cc1.Cl (configuration not stated) | ≥ 512 µg/mL | 32 µg/mL | ≥ 512 µg/mL | ≥ 512 µg/mL | 2 µg/mL | ≥ 512 µg/mL | 80 µM | 32 µg/mL | ≥ 512 µg/mL | ≥ 512 µg/mL | – | – | – | – |
| CN(CC(=O)Nc1ccccc1Cl)CC(O)Cn1c(=O)c2ccccc2n(C)c1=O.Cl (configuration not stated) | ≥ 512 µg/mL | 64 µg/mL | ≥ 512 µg/mL | ≥ 512 µg/mL | 2 µg/mL | ≥ 512 µg/mL | 260 µM | 32 µg/mL | ≥ 512 µg/mL | ≥ 512 µg/mL | – | – | – | – |
| CN(CC(=O)Nc1ccc(Cl)cc1)CC(O)Cn1c(=O)c2ccccc2n(C)c1=O.Cl (configuration not stated) | ≥ 512 µg/mL | 16 µg/mL | ≥ 512 µg/mL | ≥ 512 µg/mL | 2 µg/mL | ≥ 512 µg/mL | 160 µM | 128 µg/mL | ≥ 512 µg/mL | ≥ 512 µg/mL | – | – | – | – |
| CN(CC(=O)Nc1ccc(C(F)(F)F)cc1)CC(O)Cn1c(=O)c2ccccc2n(C)c1=O.Cl (configuration not stated) | ≥ 512 µg/mL | 32 µg/mL | ≥ 512 µg/mL | ≥ 512 µg/mL | 32 µg/mL | ≥ 512 µg/mL | 110 µM | 8 µg/mL | ≥ 512 µg/mL | ≥ 512 µg/mL | – | – | – | – |
| CN(CC(=O)Nc1cccc([N+](=O)[O-])c1)CC(O)Cn1c(=O)c2ccccc2n(C)c1=O.Cl (configuration not stated) | ≥ 512 µg/mL | 4 µg/mL | ≥ 512 µg/mL | ≥ 512 µg/mL | 8 µg/mL | ≥ 512 µg/mL | 240 µM | 4 µg/mL | ≥ 512 µg/mL | ≥ 512 µg/mL | 8 | 16 | 4 | 8 |
| CN(CC(=O)Nc1ccccc1[N+](=O)[O-])CC(O)Cn1c(=O)c2ccccc2n(C)c1=O.Cl (configuration not stated) | ≥ 512 µg/mL | > 512 µg/mL | ≥ 512 µg/mL | ≥ 512 µg/mL | 32 µg/mL | ≥ 512 µg/mL | 210 µM | 64 µg/mL | ≥ 512 µg/mL | ≥ 512 µg/mL | – | – | – | – |
| CN(CC(=O)NCc1ccc(Cl)cc1)CC(O)Cn1c(=O)c2ccccc2n(C)c1=O.Cl (configuration not stated) | ≥ 512 µg/mL | 32 µg/mL | ≥ 512 µg/mL | ≥ 512 µg/mL | 64 µg/mL | ≥ 512 µg/mL | > 750 µM | 64 µg/mL | ≥ 512 µg/mL | ≥ 512 µg/mL | – | – | – | – |
| CN(CC(=O)NC(C)(C)C)CC(O)Cn1c(=O)c2ccccc2n(C)c1=O.Cl (configuration not stated) | ≥ 512 µg/mL | > 512 µg/mL | ≥ 512 µg/mL | ≥ 512 µg/mL | 128 µg/mL | ≥ 512 µg/mL | 140 µM | 64 µg/mL | ≥ 512 µg/mL | ≥ 512 µg/mL | – | – | – | – |
| CN(CC(=O)Nc1ccc(CC#N)cc1)CC(O)Cn1c(=O)c2ccccc2n(C)c1=O.Cl (configuration not stated) | ≥ 512 µg/mL | 4 µg/mL | ≥ 512 µg/mL | ≥ 512 µg/mL | 4 µg/mL | ≥ 512 µg/mL | 120 µM | 8 µg/mL | ≥ 512 µg/mL | ≥ 512 µg/mL | 8 | – | 4 | – |
| COC(=O)c1ccccc1NC(=O)CN(C)CC(O)Cn1c(=O)c2ccccc2n(C)c1=O.Cl (configuration not stated) | ≥ 512 µg/mL | 32 µg/mL | ≥ 512 µg/mL | ≥ 512 µg/mL | 2 µg/mL | ≥ 512 µg/mL | 170 µM | 4 µg/mL | ≥ 512 µg/mL | ≥ 512 µg/mL | – | 16 | – | 8 |
| CN(CC(=O)Nc1ccccc1)CC(O)Cn1c(=O)c2ccccc2n(C)c1=O.Cl (configuration not stated) | ≥ 512 µg/mL | 32 µg/mL | ≥ 512 µg/mL | ≥ 512 µg/mL | 64 µg/mL | ≥ 512 µg/mL | > 750 µM | > 512 µg/mL | ≥ 512 µg/mL | ≥ 512 µg/mL | – | – | – | – |
| CN(CC(=O)Nc1ccc([N+](=O)[O-])cc1)CC(O)Cn1c(=O)c2ccccc2n(C)c1=O.Cl (configuration not stated) | ≥ 512 µg/mL | > 512 µg/mL | ≥ 512 µg/mL | ≥ 512 µg/mL | 64 µg/mL | ≥ 512 µg/mL | > 750 µM | 64 µg/mL | ≥ 512 µg/mL | ≥ 512 µg/mL | – | – | – | – |
| CN(CC(=O)N(Cc1ccccc1)Cc1ccccc1)CC(O)Cn1c(=O)c2ccccc2n(C)c1=O.Cl (configuration not stated) | ≥ 512 µg/mL | 64 µg/mL | ≥ 512 µg/mL | ≥ 512 µg/mL | 2 µg/mL | ≥ 512 µg/mL | 160 µM | 4 µg/mL | ≥ 512 µg/mL | ≥ 512 µg/mL | – | 16 | – | 8 |
| CN(CC(=O)N(C)c1ccccc1)CC(O)Cn1c(=O)c2ccccc2n(C)c1=O.Cl (configuration not stated) | ≥ 512 µg/mL | 64 µg/mL | ≥ 512 µg/mL | ≥ 512 µg/mL | 8 µg/mL | ≥ 512 µg/mL | 320 µM | 256 µg/mL | ≥ 512 µg/mL | ≥ 512 µg/mL | – | – | – | – |
| CCN(CC)C(=O)CN(C)CC(O)Cn1c(=O)c2ccccc2n(C)c1=O.Cl (configuration not stated) | ≥ 512 µg/mL | 64 µg/mL | ≥ 512 µg/mL | ≥ 512 µg/mL | 16 µg/mL | ≥ 512 µg/mL | 340 µM | 8 µg/mL | ≥ 512 µg/mL | ≥ 512 µg/mL | – | – | – | – |
| CN(CC(=O)N1CCCCC1)CC(O)Cn1c(=O)c2ccccc2n(C)c1=O.Cl (configuration not stated) | ≥ 512 µg/mL | 32 µg/mL | ≥ 512 µg/mL | ≥ 512 µg/mL | 512 µg/mL | ≥ 512 µg/mL | > 750 µM | – | ≥ 512 µg/mL | ≥ 512 µg/mL | – | – | – | – |
| OC(Cn1cncn1)(Cn1cncn1)c1ccc(F)cc1F [FLUCONAZOLE] | – | 32 µg/mL (≈ 104 µM) | – | – | 2 µg/mL (≈ 6.53 µM) | – | – | 64 µg/mL (≈ 209 µM) | – | – | – | – | – | – |
| NC(=O)OC[C@H](O)[C@@H](O)[C@H](N)C(=O)N[C@H](C(=O)O)[C@H]1O[C@@H](n2cc(CO)c(=O)[nH]c2=O)[C@H](O)[C@@H]1O [POLYOXIN B] | – | 16 µg/mL (≈ 31.5 µM) | – | – | 4 µg/mL (≈ 7.88 µM) | – | 180 µM | 32 µg/mL (≈ 63.1 µM) | – | – | – | – | – | – |
| CN[C@@H]1[C@H](O[C@H]2[C@H](O[C@H]3[C@H](O)[C@@H](O)[C@H](N=C(N)N)[C@@H](O)[C@@H]3N=C(N)N)O[C@@H](C)[C@]2(O)C=O)O[C@@H](CO)[C@H](O)[C@H]1O.CN[C@@H]1[C@H](O[C@H]2[C@H](O[C@H]3[C@H](O)[C@@H](O)[C@H](N=C(N)N)[C@@H](O)[C@@H]3N=C(N)N)O[C@@H](C)[C@]2(O)C=O)O[C@@H](CO)[C@H](O)[C@H]1O.O=S(=O)(O)O.O=S(=O)(O)O.O=S(=O)(O)O [STREPTOMYCIN SULFATE] | 64 µg/mL | – | 64 µg/mL | 64 µg/mL | – | 64 µg/mL | – | – | 64 µg/mL | 64 µg/mL | – | – | – | – |
